This is a sample that favours compounds with a hit; in the whole collection about 3.2% have one here.
PRMT1 FP inh – PRMT1 methyltransferase inhibitors, primary screen, biochemical, fluorescence polarization; recombinant PRMT1, activity-based probe fluorescence polarization; 370,000 compounds, 1.3% hits; AID 652257, 2013; Protein arginine N-methyltransferase 1 (Homo sapiens), Q99873; inhibition, % at 2.79 µM;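 active = inhibition above about 21% made by adding two undisclosed values, limit read from the data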
DAGLB inhibitor – DAGLB lipase inhibitors, primary screen, biochemical, fluorescence, HTS; HEK293T DAGLB membrane lysate, EnzChek fluorogenic substrate; inhibition, % at 5.17 µM; 340,000 compounds, 0.059% hits; AID 504411, 2011; in the data active = inhibition above about 34%
ABHD4 inh – ABHD4 inhibitors, primary screen, biochemical, fluorescence polarization, mouse; purified mABHD4, FP-Rh probe fluorescence polarization; 370,000 compounds, 0.54% hits; (Lyso)-N-acylphosphatidylethanolamine lipase (Mus musculus), Q8VD66; inhibition, % at 8.92 µM;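 active = inhibition exceeding the mean over every tested compound plus 3 SD, cut at about 30% in these data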
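Test system: mABHD4 protein; Read-out basis: % inhibition; Incubation: 45 min + 60 min at 25 °C; Repeats: single replicate; Technique: fluorescence polarization with parallel and perpendicular emission, 525/598 nm; Compound: 8.92 µM, single dose; Benchmarks: full inhibition S159A mutant plus DMSO, zero as sample-well median.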
HTRA1 inhibitor – HTRA1 serine protease inhibitors, primary screen, biochemical, fluorescence polarization, HTS. Q92743. recombinant HTRA1, FP-rhodamine activity-based probe. inhibition, % at 5.96 µM. 340,000 compounds, 0.5% hits. AID 504803, 2011; in the data active = inhibition above about 36%
Target sequence (Q92743 whole entry, looked up): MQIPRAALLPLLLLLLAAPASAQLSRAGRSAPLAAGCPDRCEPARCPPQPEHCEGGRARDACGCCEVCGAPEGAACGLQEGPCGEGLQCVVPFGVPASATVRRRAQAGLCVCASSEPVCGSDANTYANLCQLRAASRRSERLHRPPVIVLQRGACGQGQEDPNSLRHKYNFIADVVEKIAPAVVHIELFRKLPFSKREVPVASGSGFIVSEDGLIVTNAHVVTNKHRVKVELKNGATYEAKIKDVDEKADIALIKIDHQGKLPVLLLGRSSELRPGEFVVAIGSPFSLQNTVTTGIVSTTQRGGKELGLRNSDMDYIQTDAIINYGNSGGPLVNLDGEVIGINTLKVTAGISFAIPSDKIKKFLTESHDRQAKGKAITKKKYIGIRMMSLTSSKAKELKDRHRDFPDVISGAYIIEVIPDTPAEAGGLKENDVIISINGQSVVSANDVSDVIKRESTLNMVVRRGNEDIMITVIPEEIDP
LEDGF integ inh – blockers of LEDGF/p75-dependent integrase strand transfer – biochemical, TR-FRET, high throughput, primary screen; inhibition, % at 3.7 µM; HIV-1 integrase (with human LEDGF/p75); TR-FRET IN-LEDGF/p75 DNA integration, Eu/Cy5; AID 743269, 2014; 370,000 compounds, 0.64% hits;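 active = inhibition above the screen-wide mean plus 3 SD, cut at about 13% in these data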;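 also: signal is the Cy5 over europium emission ratio at 671 and 618 nm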
rCAG binder-1 – binders of r(CAG) RNA repeats, primary screen, biochemical, fluorescence; r(CAG) RNA repeat, TO-PRO-1 dye displacement fluorescence; inhibition, % at 3 µM; 370,000 compounds, 1.3% hits;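 active = inhibition above the plate cutoff, the mean of all test compounds on that plate plus 3 SD, cut at about 35% in these data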;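 also: higher means more dye released from RNA so lower well fluorescence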
rCAG binder conf – small molecules binding CAG repeat RNA – biochemical, fluorescence, confirmation; inhibition, % at 3 µM; AID 652065, 2013; 4,300 compounds, 70% hits; r(CAG) RNA repeat, TO-PRO-1 dye displacement fluorescence; shares compounds with rCAG binder-1;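 active = inhibition above a per-plate cutoff, the mean inhibition of sample wells plus 3 SD, cut at about 35% in these data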;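 also: loss of TO-PRO-1 fluorescence as compound displaces dye from 1x1 AA loop RNA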
DNA CAG counter – displacement of TO-PRO-1 from CAG DNA duplex, counter-screen for rCAG RNA repeat binder project, biochemical, fluorescence, TO-PRO-1 dye, d(CAG) DNA oligo; shares compounds with rCAG binder-1; d(CAG) DNA oligo TO-PRO-1 dye displacement; inhibition, % at 3 µM; 4,300 compounds, 94% hits;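 active = inhibition above its plate's cutoff, the mean test-well inhibition plus 3 SD, cut at about 4.8% in these data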;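 also: hits displace the dye from DNA and so lower well fluorescence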
DNA CAG DR – inhibitors of DNA CAG/GTC TO-PRO-1 complex, dose response, counter-screen for rCAG RNA repeat binder project, biochemical, fluorescence, TO-PRO-1 dye | shares compounds with rCAG binder-1 | DNA CAG/GTC duplex TO-PRO-1 dye displacement fluorescence | IC50, µM | 250 compounds, 20% hits | AID 686960, 2013; in the data active = IC50 below about 10 µM
dCAG DNA bind – TO-PRO-1 dye complex inhibitors on d(CAG) DNA, dose response, counter-screen, biochemical, fluorescence, late stage; shares compounds with rCAG binder-1; d(CAG) DNA duplex TO-PRO-1 dye displacement; IC50, µM; 30 compounds, 80% hits
rCAG binder-2 – molecules binding r(CAG) RNA repeats, late stage dose response, late-stage follow-up, biochemical, fluorescence, dose response, powder samples; IC50, µM; 30 compounds, 100% hits; r(CAG) RNA TO-PRO-1 dye displacement; shares compounds with rCAG binder-1
A number is an active result; i = inactive; nt = no result shown. Unless noted, no rule for the calls is given here.

SMILES | PRMT1 FP inh | DAGLB inhibitor | ABHD4 inh | HTRA1 inhibitor | LEDGF integ inh | rCAG binder-1 | rCAG binder conf | DNA CAG counter | others
Cc1cccc(N2C(=O)C(O)=C(C(=O)c3cccs3)C2c2ccc(C(C)C)cc2)n1 (stereo unspecified) | i | i | i | i | i | 48.1 | 38.6 | 11.2
Cc1ccc(-c2nc3ccc(Cl)cn3c2Cc2ccccc2C(F)(F)F)cc1 | i | nt | i | nt | i | 42 | i | 6.8
O=C(/C=C/c1cccs1)NC(=S)Nc1ccc(S(=O)(=O)Nc2ccccc2C(F)(F)F)cc1 | i | i | i | i | i | 56.1 | 70.1 | 32.5 | DNA CAG DR=i
COc1cc(OC)c(OC)cc1/C=C/C(=O)c1ccc(NS(=O)(=O)c2ccc(C)cc2)cc1 | i | i | i | i | i | 46 | 39 | 16
COc1ccc(/C=N/NC(=O)c2cccc(Br)c2)cc1CN1CCOCC1 | i | i | i | i | i | i | nt | nt
CCCCCCOC(=O)Nc1ccc(S(=O)(=O)Nc2cccc([N+](=O)[O-])c2)cc1 | i | i | i | i | i | 45.0 | 45.9 | 13.6
O=C1C=CC(=O)N1c1ccccn1 | i | i | i | i | i | i | nt | nt
Cc1ccc(N(C)S(=O)(=O)c2cccc(C(=O)N(C)Cc3cnn(-c4ccccc4)c3)c2)cc1 | i | i | i | i | i | i | nt | nt
Cc1ccc(Cl)cc1N1CCN(C(=O)Cc2c(C(=O)O)[nH]c3ccccc23)CC1 | i | i | i | i | i | 51 | 48 | 14
CCCCN(CC)CCCNC(=O)Cn1nc(Cc2cccnc2)c2ccccc2c1=O | i | i | i | i | i | i | nt | nt
Cc1onc(-c2c(F)cccc2Cl)c1C(=O)Nc1cc(S(=O)(=O)N2CCCCC2)ccc1O | i | i | i | i | i | 52 | 36 | 12
CC(C)C[C@H]1COc2cccc(N3CCCCC3)c2S(=O)(=O)N1 | i | nt | i | nt | i | i | nt | nt
O=C(O)CSc1cc(C(=O)c2ccccc2O)cn2c(=O)c3c(-c4ccccc4)csc3nc12 | i | i | i | i | i | 53 | 90 | 74
CC(C)C[C@H](NC(=O)N1CCn2c1nc1ccccc12)C(=O)N[C@@H](C(=O)O)c1ccccc1 | i | i | i | i | i | i | nt | nt
Cc1oc(-c2ccccc2)cc1C(=O)Nc1cccc(/C=C/C(=O)O)c1 | i | i | i | i | i | 47 | 39 | 9.0
CCC(CC)NC(=O)c1cc(OC)c(OC)c(OC)c1 | i | i | i | i | i | i | nt | nt
COc1cc(/C=C2\SC(=S)N(NC(=O)c3ccccc3O)C2=O)ccc1O | i | i | i | i | i | 55 | i | 13
Cc1ccc(Cc2c(-c3ccco3)nc3c4ccccc4ccn23)cc1 | i | nt | i | nt | i | i | nt | nt

Compound activity as filed in PubChem.
